# Publication PMC2805153 (Molecular cancer therapeutics, 2009)
# Entries after “also recorded” stand apart in the source; their conditions may differ.
# Key:
# human breast tumor cells = experiment: Growth assay, breast tumor cells in general; assay type: cell-based; settings: SK-BR-3 and MDA-MB-231 breast tumor cells, 72 hours of treatment
# In short: (§1)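 SK-BR-3 and MDA-MB-231 cells were grown in RPMI 1640 with 1.5% FBS at 37°C and 5% CO2, seeded at 5,000/well, and rested 18–24 h. Test compound or vehicle was added for 72 h (DMSO ≤0.2%). CellTiter-Glo ATP luminescence gave viable cells.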
# PDE5A = PDE5A (Homo sapiens, UniProt O76074); experiment: Recombinant PDE isozyme IMAP FP assay; assay type: biochemical
# In short: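 Commercial recombinant PDE isozyme at 0.25 mg/mL, preincubated with test compound 30 min at 30°C. Substrate mix of 25 nM each fluorescein-cAMP and TAMRA-cGMP then added for 90 min at 30°C, with cAMP and cGMP hydrolysis read together. Binding reagent stops reaction; IMAP fluorescence polarization read. DMSO ≤2%. IC50 from 10 concentrations, ≥2 replicates each, versus vehicle, four-parameter logistic fit; experiments repeated at least twice.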
# MDA-MB-231 cells = experiment: Intracellular cGMP assay; assay type: cell-based, human
# In short: (§2)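 Cells were seeded at 1×10^6 per 10 cm dish: HMEC in MEGM, MDA-MB-231 in RPMI 1640 with 1.5% FBS. After 48 h they were exposed to test compound or vehicle for 30 min, then lysed. Intracellular cGMP was measured by direct competitive EIA, optical density at 630 nm.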
# [1] = test system: PDE activity in SK-BR-3 and MDA-MB-231 cell lysates; experiment: IMAP FP PDE assay in tumor cell lysates; assay type: biochemical, human; settings: for inhibition of cGMP hydrolysis: tumor cell lysates, TAMRA-cGMP substrate
# [2] = test system: PKG (VASP phosphorylation) in MDA-MB-231 cells; experiment: VASP Ser239 phosphorylation western blot; assay type: cell-based, human
# In short: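 MDA-MB-231 cells were treated with test compound across doses and times, then lysed in Tris-acetate/Triton X-100/NaF buffer at pH 7.4. Lysate (30 μg protein) was separated by 12% SDS-PAGE and transferred to nitrocellulose, blocked in 5% BSA in TBS-0.05% Tween-20. Blots were probed for phospho-VASP Ser239 and total VASP with HRP secondaries and detected by chemiluminescence on film.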
# HMEC [3] = experiment: Caspase3/7 Glo apoptosis assay; assay type: cell-based, human; settings: 5 hours, staurosporine 1μM positive control
# In short: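 HMEC grown in MEGM complete medium were seeded at 10,000 cells/well and left 18–24 h. They were then exposed to test compound or vehicle (DMSO ≤0.2%), with 1μM staurosporine as positive control. Apoptosis was read as Caspase3/7 Glo luminescence from cleavage of a caspase 3/7 substrate.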
# PDE9A = PDE9A (Homo sapiens, UniProt O76083); experiment: Recombinant PDE isozyme IMAP FP assay; assay type: biochemical; settings: cGMP substrate; SS tested up to 200 μM
# HMEC [4] = experiment: Intracellular cGMP assay; assay type: cell-based, human; settings: 30 minutes of treatment
# In short: as §2
# COX-1 = settings: read-out: IC50 to inhibit COX-1; cited from earlier work
# PDE8A = PDE8A (Homo sapiens, UniProt O60658); experiment: Recombinant PDE isozyme IMAP FP assay; assay type: biochemical; settings: cAMP substrate; SS tested up to 200 μM
# PDE6C = PDE6C (Homo sapiens, UniProt P51160); experiment: Recombinant PDE isozyme IMAP FP assay; assay type: biochemical; settings: cGMP substrate; SS tested up to 200 μM
# [5] = test system: MDA-MB-231 breast tumor cells; experiment: Growth assay; assay type: cell-based, human
# In short: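 MDA-MB-231 cells went into RPMI 1640 with 1.5% FBS at 5,000/well and rested 18–24 h. Optional 1 h pretreatment with NOR-3 came next, then test compound or vehicle for 72 h (DMSO ≤0.2%). Viable cells were read as ATP luminescence (CellTiter-Glo).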
# [6] = test system: SK-BR-3 breast tumor cells; experiment: Growth assay; assay type: cell-based; settings: Homo sapiens, SK-BR-3, 72 h, read-out: growth inhibition IC50
# In short: as §1
# [7] = test system: ZR75-1 breast tumor cells; experiment: Growth assay; assay type: cell-based; settings: Homo sapiens, ZR-75-1, 72 h, read-out: growth inhibition IC50
# In short: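 Cells seeded at 5,000/well were rested 18–24 h, then treated with test compound or vehicle for 72 h (DMSO ≤0.2%). Growth was scored as viable-cell ATP luminescence (CellTiter-Glo) against vehicle.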
# [8] = test system: PDE activity in HMEC lysates; experiment: IMAP FP PDE assay in HMEC lysates; assay type: biochemical, human
# In short: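 HMEC were lysed in ice-cold buffer (20mM Tris-acetate, 5mM Mg acetate, 1mM EGTA, 0.8% Triton X-100, 50mM NaF, protease inhibitors, pH 7.4) and cleared at 10,000g, 10 min, 4°C. Lysate at 0.25 mg/mL was preincubated with test compound 30 min at 30°C. Substrate was 25 nM each Fl-cAMP and TAMRA-cGMP, run 90 min at 30°C. Reactions were stopped with IMAP binding reagent and read by FP (DMSO ≤2%). IC50 came from 10 concentrations, ≥2 replicates.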
# PDE4A = PDE4A (Homo sapiens, UniProt P27815); experiment: Recombinant PDE isozyme IMAP FP assay; assay type: biochemical; settings: cAMP substrate; SS tested up to 200 μM
# breast tumor cells [9] = experiment: Cell cycle distribution; assay type: cell-based, human; settings: conditions of the growth assays, data not shown
# [10] = test system: MDA-MB-231, SKBR3, and ZR75-1 cells; experiment: Caspase3/7 Glo apoptosis assay; assay type: cell-based, human; settings: 100 μM, 5 hours
# In short: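 MDA-MB-231 and SK-BR-3 cells were kept in RPMI 1640 with 10% FBS, with serum cut to 1.5% FBS for the assay, at 37°C and 5% CO2. Cells were seeded at 10,000/well, rested 18–24 h, then given test compound or vehicle (DMSO ≤0.2%). Caspase 3/7 activation was read as luminescence from Caspase3/7 Glo substrate cleavage.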
# [11] = test system: normal human mammary epithelial cells (HMEC); experiment: Growth assay; assay type: cell-based; settings: 72 h, read-out: growth inhibition IC50
# In short: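 Primary normal mammary epithelial cells were grown in MEGM complete medium and seeded at 5,000/well. After 18–24 h they received test compound or vehicle for 72 h (DMSO ≤0.2%). ATP-based luminescence (CellTiter-Glo) measured viable cells.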
# PDE10A = PDE10A (Homo sapiens, UniProt Q9Y233); experiment: Recombinant PDE isozyme IMAP FP assay; assay type: biochemical; settings: SS tested up to 200 μM
# breast tumor cells [12] = experiment: TUNEL labeling; assay type: cell-based, human; settings: data not shown
# PDE11A = PDE11A (Homo sapiens, UniProt Q9HCR9); experiment: Recombinant PDE isozyme IMAP FP assay; assay type: biochemical; settings: SS tested up to 200 μM
# PDE7A = PDE7A (Homo sapiens, UniProt Q13946); experiment: Recombinant PDE isozyme IMAP FP assay; assay type: biochemical; settings: cAMP substrate; SS tested up to 200 μM
# [13] = breast tumor cells, line not given
# [14] = MDA-MB-231, 30 minutes of treatment
# PDE11A, sequence (Q9HCR9 whole entry): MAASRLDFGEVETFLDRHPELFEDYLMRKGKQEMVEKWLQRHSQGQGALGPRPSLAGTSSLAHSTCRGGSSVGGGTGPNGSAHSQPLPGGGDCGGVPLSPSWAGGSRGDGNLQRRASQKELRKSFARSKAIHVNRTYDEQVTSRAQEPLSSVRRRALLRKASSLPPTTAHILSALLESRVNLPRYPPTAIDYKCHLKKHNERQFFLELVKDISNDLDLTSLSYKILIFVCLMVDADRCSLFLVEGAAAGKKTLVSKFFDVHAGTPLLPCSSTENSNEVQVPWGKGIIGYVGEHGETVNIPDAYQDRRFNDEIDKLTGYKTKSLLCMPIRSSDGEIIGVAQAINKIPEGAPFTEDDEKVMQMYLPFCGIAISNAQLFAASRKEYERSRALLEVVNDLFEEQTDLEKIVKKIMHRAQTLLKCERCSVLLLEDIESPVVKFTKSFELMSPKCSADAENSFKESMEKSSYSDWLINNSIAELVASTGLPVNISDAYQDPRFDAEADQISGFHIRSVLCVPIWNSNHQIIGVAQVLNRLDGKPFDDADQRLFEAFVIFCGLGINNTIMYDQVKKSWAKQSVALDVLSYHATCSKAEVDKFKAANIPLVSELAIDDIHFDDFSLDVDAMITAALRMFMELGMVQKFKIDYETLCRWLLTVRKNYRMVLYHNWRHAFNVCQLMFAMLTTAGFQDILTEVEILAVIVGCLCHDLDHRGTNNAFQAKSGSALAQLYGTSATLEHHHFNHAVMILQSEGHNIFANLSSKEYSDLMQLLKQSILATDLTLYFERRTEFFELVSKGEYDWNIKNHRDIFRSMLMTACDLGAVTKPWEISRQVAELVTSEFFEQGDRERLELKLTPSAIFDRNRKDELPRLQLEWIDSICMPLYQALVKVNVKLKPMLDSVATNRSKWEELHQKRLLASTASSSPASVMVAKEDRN
# PDE10A, sequence (Q9Y233 290-1055 limits assumed): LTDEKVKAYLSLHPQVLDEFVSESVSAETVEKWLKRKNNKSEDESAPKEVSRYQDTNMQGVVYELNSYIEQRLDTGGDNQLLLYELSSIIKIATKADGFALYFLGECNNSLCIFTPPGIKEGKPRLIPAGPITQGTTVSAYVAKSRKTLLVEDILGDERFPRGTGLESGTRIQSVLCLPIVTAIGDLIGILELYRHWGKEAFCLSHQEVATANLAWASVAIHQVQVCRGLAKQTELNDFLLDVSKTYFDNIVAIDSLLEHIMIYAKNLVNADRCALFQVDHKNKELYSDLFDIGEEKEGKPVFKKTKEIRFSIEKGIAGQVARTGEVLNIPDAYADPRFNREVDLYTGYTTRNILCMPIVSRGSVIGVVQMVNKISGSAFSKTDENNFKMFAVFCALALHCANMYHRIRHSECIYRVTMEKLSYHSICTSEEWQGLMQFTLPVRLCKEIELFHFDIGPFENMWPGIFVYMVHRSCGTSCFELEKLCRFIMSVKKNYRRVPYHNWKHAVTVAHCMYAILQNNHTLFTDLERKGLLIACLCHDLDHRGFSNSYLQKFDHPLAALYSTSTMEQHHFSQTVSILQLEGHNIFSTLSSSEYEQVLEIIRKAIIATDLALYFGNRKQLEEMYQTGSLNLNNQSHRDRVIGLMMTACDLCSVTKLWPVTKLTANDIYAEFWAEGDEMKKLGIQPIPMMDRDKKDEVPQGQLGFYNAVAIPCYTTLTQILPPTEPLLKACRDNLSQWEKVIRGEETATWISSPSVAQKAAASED
# PDE4A, sequence (P27815 whole entry): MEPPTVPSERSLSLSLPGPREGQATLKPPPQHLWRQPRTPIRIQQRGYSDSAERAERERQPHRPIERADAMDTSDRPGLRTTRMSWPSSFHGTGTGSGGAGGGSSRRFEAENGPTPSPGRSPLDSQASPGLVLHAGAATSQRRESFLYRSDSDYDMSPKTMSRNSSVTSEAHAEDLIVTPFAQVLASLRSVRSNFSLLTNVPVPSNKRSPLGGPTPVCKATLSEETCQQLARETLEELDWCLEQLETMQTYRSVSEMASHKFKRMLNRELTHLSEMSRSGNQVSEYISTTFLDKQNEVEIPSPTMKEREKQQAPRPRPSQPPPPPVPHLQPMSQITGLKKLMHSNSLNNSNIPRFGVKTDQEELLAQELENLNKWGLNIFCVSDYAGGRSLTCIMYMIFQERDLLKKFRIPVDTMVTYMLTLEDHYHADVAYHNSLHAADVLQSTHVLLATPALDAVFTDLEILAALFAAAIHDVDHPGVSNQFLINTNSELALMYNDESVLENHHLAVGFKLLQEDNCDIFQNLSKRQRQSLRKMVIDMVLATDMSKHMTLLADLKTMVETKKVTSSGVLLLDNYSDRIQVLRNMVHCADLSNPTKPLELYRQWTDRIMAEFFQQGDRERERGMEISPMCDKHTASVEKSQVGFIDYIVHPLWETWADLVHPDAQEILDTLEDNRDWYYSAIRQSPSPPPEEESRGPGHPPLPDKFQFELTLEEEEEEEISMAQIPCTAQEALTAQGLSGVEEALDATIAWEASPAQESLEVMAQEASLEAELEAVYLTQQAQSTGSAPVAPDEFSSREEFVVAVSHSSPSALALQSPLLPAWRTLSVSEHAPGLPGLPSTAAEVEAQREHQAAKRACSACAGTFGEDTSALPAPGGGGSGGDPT
# PDE7A, sequence (Q13946 whole entry): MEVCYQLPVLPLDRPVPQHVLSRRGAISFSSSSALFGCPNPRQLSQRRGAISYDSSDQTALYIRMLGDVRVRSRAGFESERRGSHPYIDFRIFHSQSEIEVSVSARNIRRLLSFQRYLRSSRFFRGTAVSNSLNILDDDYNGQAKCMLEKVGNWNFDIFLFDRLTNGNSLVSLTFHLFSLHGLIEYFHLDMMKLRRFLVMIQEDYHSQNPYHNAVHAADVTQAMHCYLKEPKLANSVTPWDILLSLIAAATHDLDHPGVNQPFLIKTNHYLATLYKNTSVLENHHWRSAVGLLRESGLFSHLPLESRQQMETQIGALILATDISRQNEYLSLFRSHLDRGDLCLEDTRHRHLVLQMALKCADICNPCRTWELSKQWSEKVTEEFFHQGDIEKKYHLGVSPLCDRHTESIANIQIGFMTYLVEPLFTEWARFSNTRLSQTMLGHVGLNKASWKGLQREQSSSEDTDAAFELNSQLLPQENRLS
# PDE9A, sequence (O76083 whole entry): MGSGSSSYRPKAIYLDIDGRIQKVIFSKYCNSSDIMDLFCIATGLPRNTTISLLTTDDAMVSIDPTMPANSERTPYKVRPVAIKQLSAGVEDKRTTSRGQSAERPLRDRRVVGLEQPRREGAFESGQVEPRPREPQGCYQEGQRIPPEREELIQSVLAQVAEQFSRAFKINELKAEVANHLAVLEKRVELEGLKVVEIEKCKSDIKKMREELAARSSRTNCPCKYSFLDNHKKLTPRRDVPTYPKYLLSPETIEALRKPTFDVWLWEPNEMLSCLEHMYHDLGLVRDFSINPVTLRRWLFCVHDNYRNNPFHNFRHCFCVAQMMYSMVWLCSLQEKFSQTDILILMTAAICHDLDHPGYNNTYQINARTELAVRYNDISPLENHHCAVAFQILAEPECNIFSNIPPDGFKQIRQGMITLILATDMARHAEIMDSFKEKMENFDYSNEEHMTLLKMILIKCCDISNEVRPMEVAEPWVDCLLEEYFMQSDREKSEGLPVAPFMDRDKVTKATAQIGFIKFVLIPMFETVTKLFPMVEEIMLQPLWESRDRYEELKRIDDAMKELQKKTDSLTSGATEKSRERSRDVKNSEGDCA
# PDE8A, sequence (O60658 whole entry): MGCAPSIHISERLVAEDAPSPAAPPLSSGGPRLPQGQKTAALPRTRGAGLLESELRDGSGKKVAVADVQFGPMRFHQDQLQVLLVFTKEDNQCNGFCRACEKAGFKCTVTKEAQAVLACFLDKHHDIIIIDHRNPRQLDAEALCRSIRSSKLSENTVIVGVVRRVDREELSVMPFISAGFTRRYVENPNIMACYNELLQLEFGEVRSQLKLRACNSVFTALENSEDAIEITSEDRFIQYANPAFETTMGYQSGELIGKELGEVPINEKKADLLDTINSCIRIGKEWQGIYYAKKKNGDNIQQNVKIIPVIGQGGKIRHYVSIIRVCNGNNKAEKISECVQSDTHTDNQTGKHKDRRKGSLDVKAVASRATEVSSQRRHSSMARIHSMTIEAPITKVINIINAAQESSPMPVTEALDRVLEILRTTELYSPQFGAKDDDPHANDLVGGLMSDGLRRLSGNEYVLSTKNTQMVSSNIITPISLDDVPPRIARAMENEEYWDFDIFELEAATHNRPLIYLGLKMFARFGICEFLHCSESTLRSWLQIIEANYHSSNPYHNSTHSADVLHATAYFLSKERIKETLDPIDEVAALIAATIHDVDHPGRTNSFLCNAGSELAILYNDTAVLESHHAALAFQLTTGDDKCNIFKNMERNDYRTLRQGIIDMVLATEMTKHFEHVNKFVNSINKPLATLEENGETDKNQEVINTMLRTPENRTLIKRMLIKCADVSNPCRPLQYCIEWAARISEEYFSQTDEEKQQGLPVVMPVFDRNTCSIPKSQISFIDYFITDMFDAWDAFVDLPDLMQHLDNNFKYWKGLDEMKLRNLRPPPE
compound,measurement,setting,value
COc1ccc(C2CNC(=O)C2)cc1OC1CCCC1 (centres unmarked) [rolipram],tumor cell growth inhibitory activity,human breast tumor cells,none were found to be active
"Clc1cccc(Nc2nnc(-c3ccccc3)c3ccccc23)c1 [MY5445, 1-(3-chloroanilino)-4-phenylphthalazine]",IC50,PDE5A,14.3 µM
same,tumor cell growth inhibitory activity,human breast tumor cells,inhibited breast tumor cell growth
CCCc1nn(C)c2c(=O)[nH]c(-c3cc(S(=O)(=O)N4CCN(C)CC4)ccc3OCC)nc12 [sildenafil],increase of intracellular cGMP levels,MDA-MB-231 cells; [13],unable to significantly increase intracellular cGMP levels
same,inhibition of cGMP hydrolysis,[1],inhibit the majority of cGMP PDE activity
same,tumor cell growth inhibitory activity,human breast tumor cells,none were found to be active; also recorded: unable to inhibit breast tumor cell growth
same,PKG activation,[2]; [13],unable to significantly increase intracellular cGMP levels or activate PKG
CCCOc1ccccc1-c1nc2nn[nH]c2c(=O)[nH]1 [zaprinast],tumor cell growth inhibitory activity,human breast tumor cells,none were found to be active
CCCCCC[C@@H]([C@@H](C)O)n1cnc2c(N)ncnc21 (racemic) [EHNA],tumor cell growth inhibitory activity,human breast tumor cells,none were found to be active
Cc1[nH]c(=O)c(C#N)cc1-c1ccncc1 [milrinone],tumor cell growth inhibitory activity,human breast tumor cells,none were found to be active
"COc1cc2c(cc1OC)-c1c/c(=N\c3c(C)cc(C)cc3C)n(C)c(=O)n1CC2 [Trequinsin, trequinsin]",tumor cell growth inhibitory activity,human breast tumor cells,inhibited breast tumor cell growth
C=C[C@@]1(C)CC(=O)[C@]2(O)[C@@]3(C)[C@@H](O)CCC(C)(C)[C@@H]3[C@H](O)[C@H](OC(C)=O)[C@@]2(C)O1 [forskolin],tumor cell growth inhibitory activity,human breast tumor cells,no significant growth inhibitory activity
"CC(C)Cn1c(=O)n(C)c(=O)c2[nH]cnc21 [IBMX, 3-Isobutyl-1-methylxanthine]",tumor cell growth inhibitory activity,human breast tumor cells,none were found to be active
CN[C@@H]1C[C@H]2O[C@@](C)([C@@H]1OC)n1c3ccccc3c3c4c(c5c6ccccc6n2c5c31)C(=O)NC4 [staurosporine],activation of caspases 3 and 7,HMEC [3],increased caspase activity
COCc1nc2c([nH]1)c(=O)n(C)c(=O)n2CC(C)C [8-methoxymethyl-IBMX],tumor cell growth inhibitory activity,human breast tumor cells,none were found to be active
"CC/C(=C\C(=N/O)C(N)=O)C(C)[N+](=O)[O-] (racemic) [NOR-3, (±)-(E)-Ethyl-2-((E)-hydroxyimino)-5-nitro-3-hexenamide]",tumor cell growth inhibitory activity,human breast tumor cells,inhibited the growth
OCCN(CCO)c1nc(N2CCCCC2)c2nc(N(CCO)CCO)nc(N3CCCCC3)c2n1 [dipyridamole],tumor cell growth inhibitory activity,human breast tumor cells,none were found to be active
"CSc1ccc(/C=C2/C(C)=C(CC(=O)O)c3cc(F)ccc32)cc1 [SS, sulindac sulfide]","IC50, cGMP hydrolysis by PDE9A",PDE9A,Inactive
same,increase of intracellular cGMP levels,HMEC [4],failed to induce cGMP levels
same,"IC50, cAMP hydrolysis by PDE8A",PDE8A,Inactive
same,increase of intracellular cGMP levels,MDA-MB-231 cells; [14],2-3 fold
same,"IC50, cGMP hydrolysis by PDE6C",PDE6C,Inactive
same,change of growth inhibition IC50 after pre-treatment with GC activator NOR-3,"[5]; 1 hour pretreatment with NOR-3, 72 hours of SS treatment",significant reduction in the IC50 value
same,IC50,"[5]; Homo sapiens, MDA-MB-231, 72 h, read-out: growth inhibition IC50",84 µM
same,IC50,[6],59 µM
same,IC50,[7],76 µM
same,inhibition of cAMP hydrolysis,[8],did not affect
same,inhibition of cGMP hydrolysis,[8],did not affect
same,"IC50, cAMP hydrolysis by PDE4A",PDE4A,Inactive
same,effect on cell cycle distribution,breast tumor cells [9],did not have a significant effect
same,inhibition of cAMP hydrolysis,"[1]; breast tumor cell lysates, Fl-cAMP substrate",did not significantly affect
same,inhibition of cGMP hydrolysis,[1],inhibited cGMP hydrolysis
same,increase in the activity of caspases 3 and 7 compared to vehicle,[10],2-8 fold
same,IC50,[11],163 µM
same,time at which VASP phosphorylation peaked,"[2]; MDA-MB-231, 100 μM",1 h
same,VASP phosphorylation at serine 239 (p-VASP levels),"[2]; MDA-MB-231, dose- and time-dependent",increased the levels of phosphorylated VASP
same,"IC50, cAMP hydrolysis by PDE10A",PDE10A; cAMP substrate,Inactive
same,"IC50, cGMP hydrolysis by PDE10A",PDE10A; cGMP substrate,Inactive
same,activation of caspases 3 and 7,HMEC [3],resistant
same,TUNEL labeling,breast tumor cells [12],increased TUNEL labeling
same,"IC50, cAMP hydrolysis by PDE11A",PDE11A; cAMP substrate,Inactive
same,"IC50, cGMP hydrolysis by PDE11A",PDE11A; cGMP substrate,Inactive
same,"IC50, cAMP hydrolysis by PDE7A",PDE7A,Inactive
O=C1C(Nc2ccccc2)=CC(=O)c2ncccc21 [LY83583],effect on sensitivity to growth inhibition by doxorubicin,"[5]; MDA-MB-231, control experiment, data not shown",ineffective
